Experimental data as given in paper PMC6366617 (Science (New York, N.Y.), 2019).

B2: sushi 1 domain of GABABR1a (Fc-tag enzymatically removed) (domain or fragment)
chain: TSEGCQIIHPPWEGGIRYRGLTRDQVKAINFLPVDYEIEYVCRGEREVVGPKVRKCLANGSWTDMDTPSRCVR

What was measured:
[1] = system: neurons lacking APP; App/Aplp1 dKO cultures (mEPSCs); assay: mEPSC recording in neurons lacking APP / App/Aplp1 dKO cultures; format: cell-based, mouse
App KO mice = conditions: cited from earlier work
[2] = system: cultured mouse hippocampal neurons (mEPSCs); assay: mEPSC recording in cultured hippocampal neurons; format: cell-based; conditions: for reduction of mEPSC frequency: P < 0.001, 12-17 DIV; for effect on mEPSC frequency: acute application, Fc-tag enzymatically removed (ExD-AcD, sAPPαΔExD; n=17-20, N=3)
[3] = system: Schaffer collateral synapses, acute hippocampal slices; design: species or system mouse; conditions: for paired-pulse ratio (PPR): 1 μM protein, first 2 stimuli at 20, 50 and 100 Hz
Procedure, shortened: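 Acute mouse hippocampal slices were pre-incubated 90 min with or without 1 μM test protein (Fc tag removed), with or without 10 μM CGP54626. fEPSPs were recorded in CA1 stratum radiatum on Schaffer collateral stimulation. Input/output: 0.1 Hz, 30–150 μA. Bursts at 20, 50 and 100 Hz were normalized to the first response peak. PPR used the first two pulses. n is slices. Means ± SEM.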

[4] = target: sushi 1 domain of GABABR1a (Homo sapiens, UniProt Q9UBS5); assay: Isothermal titration calorimetry; format: binding; conditions: ITC
Procedure, shortened: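 Isothermal titration calorimetry was run between purified test protein and purified GABABR1a sushi 1 domain. Fc tags were enzymatically removed from both. The dissociation constant (KD) was derived from the titration.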

[5] = system: neurons lacking APP; App/Aplp1 dKO cultures (mIPSCs); assay: mIPSC recording in neurons lacking APP / App/Aplp1 dKO cultures; format: cell-based, mouse
[6] = system: cultured hippocampal mouse neurons (presynaptic strength); assay: FM1-43 presynaptic vesicle recycling in cultured hippocampal neurons; format: cell-based
Procedure, shortened: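 Cultured mouse hippocampal neurons were loaded and unloaded with FM1–43 by a combined stimulation paradigm, before and after test protein (Fc tag enzymatically removed; dose series, 1 μM top). Presynaptic strength S = ΔF at individual boutons × density of FM+ boutons per image area. Antagonist arms were run with or without GABABR antagonist, normalized to control. N is independent experiments. Means ± SEM, one-way ANOVA with Tukey post hoc.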

[7] = system: synaptic transmission and plasticity; conditions: ref [16]–[19]; cited from earlier work
GABABR1a sushi 1 = assay: Biolayer interferometry, sAPPα binding to immobilized sushi peptides; conditions: sAPPα Fc-tag enzymatically removed; immobilized Fc-tagged sushi peptides
[8] = system: cultured mouse hippocampal neurons (mIPSCs); assay: mIPSC recording in cultured hippocampal neurons; format: cell-based; conditions: for reduction of mIPSC frequency: acute, P < 0.001
Procedure, shortened: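 Mouse hippocampal neurons in culture (12–17 DIV) were recorded for miniature currents, and mIPSCs were separated from mEPSCs by their decay kinetics. Frequency was compared between baseline and acute application of 250 nM test protein, or of 30 μM baclofen as GABABR agonist reference. n is cells.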

GABABR2 = assay: Cell-surface binding assay, GABABR2-expressing HEK293T cells; conditions: immunostaining, confocal, pDisplay vector, n=24
GABABR1b = assay: Cell-surface binding assay, GABABR1b-expressing HEK293T cells; conditions: immunostaining, confocal, pDisplay vector, n=24
Procedure, shortened: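 Fc-tagged test protein, affinity-purified from transfected HEK293T supernatants, was applied to HEK293T cells displaying the receptor ectodomain at the surface (pDisplay). Fc alone served as control. Bound protein was detected by immunostaining, imaged by confocal microscopy and quantified per cell. n is total cells from 3–4 independent experiments. Means ± SEM, two-way ANOVA with Bonferroni post hoc.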

[9] = target: B2; assay: ITC
[10] = target: sAPPα (Fc-tag enzymatically removed) (UniProt P05067-4 18-612); assay: ITC
[11] = system: sAPPα-Fc binding to GABABR1a-expressing HEK293T cells; assay: Competition of sAPPα-Fc binding to GABABR1a-expressing HEK293T cells; conditions: increasing concentrations of untagged sushi 1 peptide, excess; n=24-31
[12] = 1 μM sAPPα, 90 min pre-incubation, 0.1 Hz, 30-150 μA
[13] = 30 μM baclofen, App/Aplp1 dKO vs WT cultures

Molecule: sAPPα: soluble APP ectodomain released by α-secretase; purified recombinant protein
- effect on mEPSC frequency in neurons lacking APP ([1]; sAPPα, neurons lacking APP): still reduced mEPSC and mIPSC frequency
- rescue of spine density defects (App KO mice; ref [20]): sufficient to rescue synaptic defects in App KO mice, including defects in spine density
- rescue of LTP defects (App KO mice; ref [21], [22]): sufficient to rescue synaptic defects in App KO mice
- rescue of spatial learning defects (App KO mice; ref [21]): sufficient to rescue synaptic defects in App KO mice
- effect on mEPSC frequency at 25 nM ([2]; 25nM sAPPα): already apparent at 25nM
- effect on mEPSC amplitude ([2]; 250 nM sAPPα (Fc-tag removed), acute): without affecting mEPSC amplitude
- reduction of mEPSC frequency ([2]; 250 nM sAPPα (Fc-tag removed), acute, n=13 cells): 39 ± 5%
- paired-pulse ratio (PPR) [3]: increased PPR for each frequency
- decrease of slope of the input/output (i/o) curve [3, 12]: 23%
- fEPSP amplitude [3, 12]: reduced fEPSP amplitude
- Kd ([4]; read-out: dissociation constant (KD) for sAPPα-sushi 1, purified proteins, Fc-tag enzymatically removed from both): 431 nM
- effect on mIPSC frequency in neurons lacking APP ([5]; sAPPα, neurons lacking APP): still reduced mEPSC and mIPSC frequency
- reduction of total presynaptic strength (S = ΔF × D) ([6]; 1 μM sAPPα, FM1-43 loading/unloading, n=8 experiments, P < 0.001): 57 ± 7%
- total presynaptic strength (S = ΔF × D), dose dependence ([6]; FM1-43 loading/unloading, sAPPα Fc-tag enzymatically removed, N=5-8): decreased the total presynaptic strength
- effect on LTP [7]: an enhancement of LTP
- effect on synaptic activity [7]: a reduction in synaptic activity
- binding of sAPPα to sushi 1 (biolayer interferometry) (GABABR1a sushi 1): sushi 1 peptide was sufficient for binding sAPPα
- reduction of mIPSC frequency ([8]; 250 nM sAPPα, n=13 cells): 44 ± 5%
- reduction in mIPSC amplitude ([8]; sAPPα, acute (250 nM)): 14%

Molecule: NCC(CC(=O)O)c1ccc(Cl)cc1 (stereo not drawn) [baclofen, reference compound]
- effect on mEPSC frequency in App/Aplp1 dKO cultures [1, 13]: similarly reduced mEPSC and mIPSC frequency
- reduction of mEPSC frequency ([2]; 30 μM baclofen, acute, n=14 cells): 63 ± 5%
- effect on mIPSC frequency in App/Aplp1 dKO cultures [5, 13]: similarly reduced mEPSC and mIPSC frequency
- reduction of mIPSC frequency ([8]; 30 μM baclofen, n=14 cells): 62 ± 5%

Molecule: sAPPβ: soluble APP ectodomain released by β-secretase
- effect on mEPSC frequency [2]: similarly reduced mEPSC frequency

Molecule: C[C@H](NC[C@H](O)CP(=O)(O)CC1CCCCC1)c1ccc(Cl)c(Cl)c1 [CGP54626, reference compound]
- effect of CGP54626 on sAPPα-mediated decrease in i/o slope ([3]; CGP54626 10 μM, preincubation of slices): abolished the sAPPα-mediated decrease in the slope of the i/o curve
- effect of CGP54626 on sAPPα-induced decrease of presynaptic strength ([6]; CGP54626 10μM, N=8): occluded

Molecule: residues 211–220: peptide of APP695 residues 211–220 (GGADTDYADG)
- binding affinity to sushi 1 (in words) ([4]; for ExD-AcD Fc-tag enzymatically removed): failed to bind sushi 1

Molecule: sAPPα-Fc: recombinant sAPPα with C-terminal Fc-tag from transfected HEK293T supernatants
- binding to GABABR2-expressing cells (GABABR2): not to GABABR1b-, or GABABR2-, expressing cells
- binding to GABABR1b-expressing cells (GABABR1b): not to GABABR1b-

Molecule: C[C@H](NC[C@H](O)CP(=O)(O)Cc1ccccc1)c1ccc(Cl)c(Cl)c1 [CGP55845, reference compound]
- effect of CGP55845 pretreatment on APP 17mer reduction of mEPSC frequency ([2]; CGP55845 5μM, 17mer 250 nM, n=16, N=3 (without CGP n=14, N=3)): blocks this effect
- effect of CGP55845 pretreatment on sAPPα effect on mIPSC frequency ([8]; CGP55845 5 μM, pretreatment): blocked by pretreatment

Molecule: sAPPαΔExD: sAPPα with deletion of the ExD
- effect on mEPSC frequency [2]: had no effect
- paired-pulse ratio (PPR) [3]: abolished the sAPPα-mediated effect
- effect on the i/o curve with ExD deletion ([3]; sAPPαΔExD 1 μM): abolished the sAPPα-mediated effect on the i/o curve
- decrease of total presynaptic strength with ExD deletion ([6]; sAPPαΔExD 1 μM, FM1-43): not observed
- effect on mIPSC frequency ([8]; acute application): not sAPPαΔExD, reduced mIPSC frequency

Molecule: DDSDVWWGG (peptide, UniProt P05067-4 204-212, looked up) [APP 9mer peptide (APP695 residues 204-212)]
- Kd [9]: 2300 nM

B1: sAPLP1: soluble APP-like protein 1, lacks a conserved ExD (protein)
chain: SLAGGSPGAAEAPGSAQVAGLCGRLTLHRDLRTGRWEPDPQRSRRCLRDPQRVLEYCRQMYPELQIARVEQATQAIPMERWCGGSRSGSCAHPHHQVVPFRCLPGEFVSEALLVPEGCRFLHQERMDQCESSTRRHQEAQEACSSQGLILHGSGMLLPCGSDRFRGVEYVCCPPPGTPDPSGTAVGDPSTRSWPPGSRVEGAEDEEEEESFPQPVDDYFVEPPQAEEEEETVPPPSSHTLAVVGKVTPTPRPTDGVDIYFGMPGEISEHEGFLRAKMDLEERRMRQINEVMREWAMADNQSKNLPKADRQALNEHFQSILQTLEEQVSGERQRLVETHATRVIALINDQRRAALEGFLAALQADPPQAERVLLALRRYLRAEQKEQRHTLRHYQHVAAVDPEKAQQMRFQVHTHLQVIEERVNQSLGLLDQNPHLAQELRPQIQELLHSEHLGPSELEAPAPGGSSEDKGGLQPPDSKDDTPMTLPKGSTEQDAASPEKEKMNPLEQYERKVNASVPRGFPFHSSEIQRDELAPAGTGVSRE
modifications: left off: Fc, end not stated, kept
- effect on mEPSC frequency [2]: did not reduce mEPSC frequency
- reduction in mIPSC frequency by sAPLP1 ([8]; sAPLP1, acute, n=17 cells, P < 0.05): 17 ± 9%

Molecule: B2
- Kd [10]: 431 nM

B3: sushi 1 peptide: sushi 1 domain of GABABR1a, recombinant (protein)
chain: TSEGCQIIHPPWEGGIRYRGLTRDQVKAINFLPVDYEIEYVCRGEREVVGPKVRKCLANGSWTDMDTPSRCVR
modifications: left off: Fc, end not stated, kept
- blocking of sAPPα-Fc binding to GABABR1a-expressing cells [11]: blocked binding of sAPPα-Fc to GABABR1a-expressing cells

Molecule: DDSDVWWGGADTDYADG (peptide, UniProt P05067-4 204-220, looked up) [APP 17mer peptide (APP695 204-220AA)]
- Kd [9]: 810 nM
